Measured values as given in ChEMBL document CHEMBL3085642, “Synthesis and evaluation of novel 4-nitropyrrole-based 1,3,4-oxadiazole derivatives as antimicrobial and anti-tubercular agents” (Eur J Med Chem, 2013).
≈ marks a conversion by molar mass, not a printed value.

Legend:
Escherichia coli [1] = assay: Antibacterial activity against Escherichia coli ATCC 25922 by two fold broth dilution method; type: functional
Staphylococcus aureus [2] = assay: Ratio of ciprofloxacin MIC to compound MIC against Staphylococcus aureus ATCC 25923; type: functional
Vero = assay: Cytotoxicity against african green monkey Vero cells after 72 hrs by MTT assay; type: cell-based; settings: Chlorocebus sabaeus
Summary of the method: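 Vero cells were exposed to compounds for 72 h. Viability was measured by cellular conversion of MTT into formazan (non-radioactive proliferation assay), and the cytotoxic concentration was reported as IC50.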

Candida albicans [3] = assay: Antifungal activity against Candida albicans after 48 hrs by two fold agar dilution method; type: functional
Summary of the method: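 Two-fold serial dilutions in DMSO were tested against C. albicans by agar dilution. Cultures were incubated for 48 h at 35 °C and growth was monitored. MIC was taken as the lowest concentration (highest dilution) that arrested fungal growth.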

Staphylococcus aureus [4] = assay: Antibacterial activity against methicillin-resistant Staphylococcus aureus ATCC 43866 by broth dilution method; type: functional
[5] = tested on: Mycobacterium tuberculosis; assay: Antitubercular activity against Mycobacterium tuberculosis H37Rv after 7 days by resazurin microtitre assay; type: functional; settings: 168 h
Bacillus spizizenii [6] = assay: Antibacterial activity against Bacillus subtilis ATCC 6633 by two fold broth dilution method; type: functional
Staphylococcus aureus [7] = assay: Antibacterial activity against methicillin-susceptible Staphylococcus aureus ATCC 35556 by broth dilution method; type: functional
Candida albicans [8] = assay: Ratio of ampotericin-B MIC to compound MIC against Candida albicans; type: functional
Klebsiella pneumoniae = assay: Antibacterial activity against Klebsiella pneumoniae by two fold broth dilution method; type: functional
Staphylococcus aureus [9] = assay: Ratio of ciprofloxacin MIC to compound MIC against methicillin-susceptible Staphylococcus aureus ATCC 35556; type: functional
Staphylococcus aureus [10] = assay: Antibacterial activity against Staphylococcus aureus ATCC 25923 by two fold broth dilution method; type: functional
Escherichia coli [11] = assay: Ratio of ciprofloxacin MIC to compound MIC against Escherichia coli ATCC 25922; type: functional
Bacillus spizizenii [12] = assay: Ratio of ciprofloxacin MIC to compound MIC against Bacillus subtilis ATCC 6633; type: functional
Staphylococcus aureus [13] = assay: Ratio of ciprofloxacin MIC to compound MIC against methicillin-resistant Staphylococcus aureus ATCC 43866; type: functional

Row | Compound | MIC (Escherichia coli [1]) [µg/mL] | Ratio (Staphylococcus aureus [2]) | IC50 (Vero) [µM] | MIC (Candida albicans [3]) [µg/mL] | MIC (Staphylococcus aureus [4]) [µg/mL] | MIC [5] [µg/mL] | MIC (Bacillus spizizenii [6]) [µg/mL] | MIC (Staphylococcus aureus [7]) [µg/mL] | Ratio (Candida albicans [8]) | MIC (Klebsiella pneumoniae) [µg/mL] | Ratio (Staphylococcus aureus [9]) | MIC (Staphylococcus aureus [10]) [µg/mL] | Ratio (Escherichia coli [11]) | Ratio (Bacillus spizizenii [12]) | Ratio (Staphylococcus aureus [13])
1 | Cn1cc([N+](=O)[O-])cc1-c1nnc(-c2ccc(C#N)cc2)o1 | 6.25 (≈ 21.2 µM) | 2 | 315 | 1.56 (≈ 5.28 µM) | 1.56 (≈ 5.28 µM) | 84.6 (≈ 287 µM) | 1.56 (≈ 5.28 µM) | 0.39 (≈ 1.32 µM) | 2 | 12.5 (≈ 42.3 µM) | 2 | 0.78 (≈ 2.64 µM) |  |  | 
2 | COc1cccc(OC)c1-c1nnc(-c2cc([N+](=O)[O-])cn2C)o1 | 6.25 (≈ 18.9 µM) | 2 | 177 | 1.56 (≈ 4.72 µM) | 1.56 (≈ 4.72 µM) | 32 (≈ 96.9 µM) | 1.56 (≈ 4.72 µM) | 0.39 (≈ 1.18 µM) | 2 | 12.5 (≈ 37.8 µM) | 2 | 0.78 (≈ 2.36 µM) |  |  | 
3 | Cn1cc([N+](=O)[O-])cc1-c1nnc(-c2cc(-c3ccccc3)nc3ccc(Cl)cc23)o1 | 0.39 (≈ 0.903 µM) | 3 | 328 | 0.78 (≈ 1.81 µM) | 1.56 (≈ 3.61 µM) |  | 1.56 (≈ 3.61 µM) | 0.39 (≈ 0.903 µM) | 3 | 12.5 (≈ 28.9 µM) |  | 0.39 (≈ 0.903 µM) | 3 |  | 
4 | Cn1cc([N+](=O)[O-])cc1-c1nnc(-c2ccc[nH]2)o1 | 1.56 (≈ 6.02 µM) | 3 | 208 | 0.78 (≈ 3.01 µM) | 0.78 (≈ 3.01 µM) | 29.3 (≈ 113 µM) | 0.78 (≈ 3.01 µM) | 0.39 (≈ 1.5 µM) | 3 | 12.5 (≈ 48.2 µM) | 2 | 0.39 (≈ 1.5 µM) |  | 2 | 2
5 | Cn1cc([N+](=O)[O-])cc1-c1nnc(-c2ccc(Cl)cc2Cl)o1 | 1.56 (≈ 4.6 µM) | 3 | 387 | 1.56 (≈ 4.6 µM) | 0.78 (≈ 2.3 µM) | 18.4 (≈ 54.3 µM) | 0.78 (≈ 2.3 µM) | 0.39 (≈ 1.15 µM) | 2 | 12.5 (≈ 36.9 µM) | 2 | 0.39 (≈ 1.15 µM) |  | 2 | 2
6 | O=[N+]([O-])c1c[nH]c(-c2nnc(-c3cc(-c4ccccc4)nc4ccc(Cl)cc34)o2)c1 | 0.78 (≈ 1.87 µM) |  | 281 | 1.56 (≈ 3.73 µM) | 3.12 (≈ 7.48 µM) | 97.2 (≈ 233 µM) | 3.12 (≈ 7.48 µM) | 1.56 (≈ 3.73 µM) |  | 25 (≈ 59.8 µM) |  | 1.56 (≈ 3.73 µM) | 2 |  | 
7 | O=[N+]([O-])c1c[nH]c(-c2nnc(-c3ccc[nH]3)o2)c1 | 0.78 (≈ 3.18 µM) | 2 | 226 | 1.56 (≈ 6.36 µM) | 1.56 (≈ 6.36 µM) | 15.7 (≈ 64 µM) | 1.56 (≈ 6.36 µM) | 1.56 (≈ 6.36 µM) |  | 12.5 (≈ 51 µM) |  | 0.78 (≈ 3.18 µM) | 2 |  | 
8 | Cn1cc([N+](=O)[O-])cc1-c1nnc(-c2ccccc2Br)o1 | 1.56 (≈ 4.47 µM) | 2 | 303 | 1.56 (≈ 4.47 µM) | 1.56 (≈ 4.47 µM) | 12.8 (≈ 36.7 µM) | 0.78 (≈ 2.23 µM) | 0.39 (≈ 1.12 µM) | 2 | 12.5 (≈ 35.8 µM) | 2 | 0.78 (≈ 2.23 µM) |  | 2 | 
9 | COc1cc(/C=C/c2nnc(-c3cc([N+](=O)[O-])cn3C)o2)ccc1O | 3.12 (≈ 9.13 µM) | 2 | 202 | 12.5 (≈ 36.5 µM) | 1.56 (≈ 4.56 µM) | 51.8 (≈ 151 µM) | 1.56 (≈ 4.56 µM) | 0.39 (≈ 1.14 µM) | 2 | 50 (≈ 146 µM) | 2 | 0.78 (≈ 2.28 µM) |  |  | 
10 | Cn1cc([N+](=O)[O-])cc1-c1nnc(C2CCCNC2)o1 (stereo not given) | 3.12 (≈ 11.3 µM) | 2 | 611 | 1.56 (≈ 5.63 µM) | 1.56 (≈ 5.63 µM) | 35.6 (≈ 128 µM) | 1.56 (≈ 5.63 µM) | 0.39 (≈ 1.41 µM) | 2 | 12.5 (≈ 45.1 µM) | 2 | 0.78 (≈ 2.81 µM) |  |  | 
11 | Cn1cc([N+](=O)[O-])cc1-c1nnc(Cc2ccccc2F)o1 | 1.56 (≈ 5.16 µM) | 2 | 245 | 1.56 (≈ 5.16 µM) | 1.56 (≈ 5.16 µM) | 8.6 (≈ 28.5 µM) | 0.78 (≈ 2.58 µM) | 1.56 (≈ 5.16 µM) | 2 | 12.5 (≈ 41.4 µM) |  | 0.78 (≈ 2.58 µM) |  | 2 | 
12 | COc1cccc(-c2nnc(-c3cc([N+](=O)[O-])cn3C)o2)c1 | 3.12 (≈ 10.4 µM) | 2 | 299 | 1.56 (≈ 5.2 µM) | 1.56 (≈ 5.2 µM) | 37.4 (≈ 125 µM) | 1.56 (≈ 5.2 µM) | 0.39 (≈ 1.3 µM) | 2 | 12.5 (≈ 41.6 µM) | 2 | 0.78 (≈ 2.6 µM) |  |  | 
